# Results pooled from the literature.
# Compare with care: the assays were run in different laboratories.
# Target: Tyrosine-protein kinase Tec (TEC, Homo sapiens, UniProt P42680)
# Residues used in one study (P42680 1-631): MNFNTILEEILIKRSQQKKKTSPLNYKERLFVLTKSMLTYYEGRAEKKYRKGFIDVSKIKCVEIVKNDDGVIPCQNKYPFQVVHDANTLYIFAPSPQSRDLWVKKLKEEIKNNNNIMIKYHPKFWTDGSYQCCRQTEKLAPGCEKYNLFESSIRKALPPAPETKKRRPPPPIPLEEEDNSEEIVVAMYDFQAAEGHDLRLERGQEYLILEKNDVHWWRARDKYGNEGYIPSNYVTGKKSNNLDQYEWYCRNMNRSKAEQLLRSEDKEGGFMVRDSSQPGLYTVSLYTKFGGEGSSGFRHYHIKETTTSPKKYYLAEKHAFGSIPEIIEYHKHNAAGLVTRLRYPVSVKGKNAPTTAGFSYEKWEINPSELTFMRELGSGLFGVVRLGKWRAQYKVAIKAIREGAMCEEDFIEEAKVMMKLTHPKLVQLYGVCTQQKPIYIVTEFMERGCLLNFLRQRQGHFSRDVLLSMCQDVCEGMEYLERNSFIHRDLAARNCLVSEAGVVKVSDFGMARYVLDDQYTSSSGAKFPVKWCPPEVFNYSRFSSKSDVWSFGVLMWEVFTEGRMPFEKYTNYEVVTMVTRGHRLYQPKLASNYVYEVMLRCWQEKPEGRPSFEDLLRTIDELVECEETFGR
Structure (SMILES),test,conditions,remaining binding [%]
CN(C(=O)c1ccccc1)c1cc(N(C)c2ccc3c(c2)CCc2ccc(C(=O)NCCN4CCOCC4)cc2C3=O)ccc1F,"cell-free assay, competition with immobilised ligand",1 µM,100
O=C(NCCCN1CCOCC1)c1ccc(Nc2nccc(-c3cc4ccccc4s3)n2)cc1,"binding, competition with immobilised ligand",1 µM,100
c1cncc(-c2cccc(Nc3nccc(NC4CCCCC4)n3)c2)c1,"binding, competition with immobilised ligand",10 µM,94
O=c1nc(-c2ccccn2)sc2ccccc12,"binding, competition with immobilised ligand",1 µM,82
C=CC(=O)N1CCC(C(=O)NCC(=O)N2CCN(c3nc(-c4cnc(N)nc4C(F)F)nc(N4CCOCC4)n3)CC2)CC1,"binding, competition with immobilised ligand",1 µM,99
COc1cnc(Nc2cccc(S(N)(=O)=O)c2)nc1N1CCN(c2ccccc2)C(=O)C1,"binding, competition with immobilised ligand",1 µM,100
O=C(c1ccc(Nc2ncc(Cl)c(-c3cc4ccccc4s3)n2)cc1)N1CCC(N2CCCC2)CC1,"binding, competition with immobilised ligand",1 µM,99
C[C@@H]1CN(c2cc(-c3n[nH]c4ccc(OC5(C)CC5)cc34)ncn2)C[C@H](C)O1,"cell-free assay, competition with immobilised ligand",0.1 µM,74
O=C(c1ccc(Nc2nccc(-c3cc4ccccc4s3)n2)cc1)N1CCC(N2CCCC2)CC1,"binding, competition with immobilised ligand",1 µM,100
COc1ccnn2ncc(-c3ccnc(N(C)C)n3)c12,binding,1 µM,93
O=C(NCC1CCOCC1)c1n[nH]cc1NC(=O)c1c(F)cccc1F,"binding, competition with immobilised ligand",1 µM,100
N[C@@H]1CCN(c2nccc(-c3cnn4ncccc34)n2)C1,binding,1 µM,95
COc1ccc2c(O[C@@H]3C[C@H]4C(=O)N[C@]5(C(=O)O)CC5/C=C\CCCCC[C@H](NC(=O)OC5CCCC5)C(=O)N4C3)cc(-c3csc(NC(=O)C(C)C)n3)nc2c1C (stereo partly drawn),"cell-free assay, competition with immobilised ligand",1 µM,100
c1cnn2ncc(-c3ccnc(N4CCC45COC5)n3)c2c1,binding,1 µM,99
COc1ncc2cc3ccccc3nc2c1C#N,"binding, competition with immobilised ligand",5 µM,100
CN(C)c1ncc(F)c(-c2cnn3ncccc23)n1,binding,1 µM,100
O=C(O)[C@H]1[C@H](Cn2nnc3ccccc3c2=O)CC[C@@H]1C(=O)c1ccc(OCCC2CCOCC2)cc1,"binding, competition with immobilised ligand",1 µM,100
C[C@@H]1CCN(c2nccc(-c3cnn4ncccc34)n2)C1,binding,1 µM,90
O=C(Nc1cccnn1)N1CCC(=Cc2cccc(Oc3ccc(C(F)(F)F)cn3)c2)CC1,"cell-free assay, competition with immobilised ligand",1 µM,100
CN(CCCC(F)(F)F)c1nccc(-c2cnn3ncccc23)n1,binding,1 µM,97
CNC(=O)[C@@H]1CC[C@@H](n2c(-c3ccc4cnccc4c3)nc3ccc(C(=O)NCc4cccc(C(N)=O)c4)cc32)C1,"binding, competition with immobilised ligand",1 µM,100
